Active and inactive are the calls of the source. The calls are words filed in the database; no cut-off is given here.

Results on 17 compounds are retold here after ChEMBL document CHEMBL1154050, “Design, synthesis and hypolipidemic activity of novel 2-(naphthalen-2-yloxy)propionic acid derivatives as desmethyl fibrate analogs” (2009).

Assay type in all cases: functional
The test system of assay [1] is Rattus norvegicus. As to the kind of experiment: Antihyperlipidemic activity in high-cholesterol diet fed Wistar albino rat model assessed as ratio of LDL level to HDL level at 20 mg/kg, po. Summed up:
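The ratio was calculated from group mean LDL and mean HDL. It used the HCD rat model (2% cholesterol, 1% cholic acid, 14 days), oral dosing at 20 mg/kg in 0.5% CMC on days 8–14, and n=6. Serum was taken from tail blood after a 12 h fast. HDL was measured by kit and LDL was derived by Friedewald's formula.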

Assay [2] concerns Rattus norvegicus. As to the kind of experiment: Antihyperlipidemic activity in high-cholesterol diet fed Wistar albino rat model assessed as increase in serum HDL level at 20 mg/kg, po. Summed up: (§1)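 Adult male rats given high cholesterol diet (2% cholesterol, 1% cholic acid) for 14 days, dosed orally at 20 mg/kg in 0.5% CMC on days 8–14. Normal-chow and HCD vehicle controls were included, n=6 per group. After a 12 h fast on day 14, tail blood was taken under mild ether anesthesia. Serum TC, TG and HDL were measured by kit spectrophotometry, and LDL was calculated by Friedewald's formula. Values are percent change versus the HCD control.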

The test system of assay [3] is Rattus norvegicus. Kind of assay: Antihyperlipidemic activity in high-cholesterol diet fed Wistar albino rat model assessed as reduction in serum total cholesterol level at 20 mg/kg, po. In short, it runs like this:
as §1

Assay [4] deals with Rattus norvegicus. Kind of assay: Antihyperlipidemic activity in high-cholesterol diet fed Wistar albino rat model assessed as reduction in serum triglyceride level at 20 mg/kg, po. In short, it runs like this:
as §1

Assay [5] relates to Rattus norvegicus. As to the kind of experiment: Antihyperlipidemic activity in high-cholesterol diet fed Wistar albino rat model assessed as reduction in serum LDL level at 20 mg/kg, po. In short, it runs like this: as §1

In the case of `COc1ccc(/C=N/NC(=O)C(C)Oc2ccc3ccccc3c2)cc1` (centres undefined), the Ratio in the assay with Rattus norvegicus [1] is recorded as 5.4. In the assay on Rattus norvegicus [2], the outcome was Active. Further, the result in the assay with Rattus norvegicus [3] was inactive.
Taken in the same sequence, the figures for `COc1ccc(NC(=O)C(C)Oc2ccc3ccccc3c2)cc1` (centres undefined) were 5.19, “Active” and “inactive”.
Consider `CC(Oc1ccc2ccccc2c1)c1n[nH]c(=S)n1-c1ccccc1` (centres undefined), for which the Ratio with Rattus norvegicus [1] came out at 3.75. Moreover, the result with Rattus norvegicus [4] and with Rattus norvegicus [3] was inactive. Besides, the result with Rattus norvegicus [5] was Active. Besides, the Activity with Rattus norvegicus [2] is 47.78%.
As for `CCSc1nnc(C(C)Oc2ccc3ccccc3c2)n1-c1ccccc1` (centres undefined), the Ratio with Rattus norvegicus [1] came to 3.4. Also, the Activity with Rattus norvegicus [4] was 19.07%; in the assay with Rattus norvegicus [5], 19.15%; in the assay on Rattus norvegicus [2], 51.21%; with Rattus norvegicus [3], 19.44%.
For `CCSc1nnc(C(C)Oc2ccc3ccccc3c2)n1CC` (centres undefined) the same measures were 4.5, “inactive”, “Active”, “Active” and “inactive”.
As to `CC(Oc1ccc2ccccc2c1)C(=O)NNC(=S)Nc1ccccc1` (centres undefined), in the assay on Rattus norvegicus [1], the Ratio was found to be 5.7. In the assay on Rattus norvegicus [2], the result was Active. For the same compound, the outcome in the assay with Rattus norvegicus [3] was inactive.
Turning to `CC(Oc1ccc2ccccc2c1)C(=O)N1N=C(c2ccccc2)CC1(O)c1ccccc1` (centres undefined), the Ratio in the assay with Rattus norvegicus [1] worked out at 3.99. Also, the result in the assay on Rattus norvegicus [4] and in the assay on Rattus norvegicus [3] was inactive. The Activity in the assay with Rattus norvegicus [2] is 49.73%.
For the compound `CC1=NN(C(=O)C(C)Oc2ccc3ccccc3c2)C(=O)C1` (centres undefined), the Ratio with Rattus norvegicus [1] stood at 4.54. Besides, the Activity came out at 21.74% with Rattus norvegicus [5] and 15.89% with Rattus norvegicus [3]. The outcome in the assay on Rattus norvegicus [2] was Active.
`CC(C)=NNC(=O)C(C)Oc1ccc2ccccc2c1` (centres undefined): the Ratio in the assay on Rattus norvegicus [1] came to 6.1. Moreover, the outcome in the assay on Rattus norvegicus [2] was Active. Besides, in the assay with Rattus norvegicus [3], the result was inactive.
Take `CC(Oc1ccc2ccccc2c1)C(=O)N/N=C/c1ccc([N+](=O)[O-])cc1` (centres undefined): the Ratio in the assay with Rattus norvegicus [1] was 4.74. Besides, the result in the assay with Rattus norvegicus [4] and with Rattus norvegicus [3] was inactive. The outcome with Rattus norvegicus [2] was Active.
In the case of `C/C(=N\NC(=O)C(C)Oc1ccc2ccccc2c1)c1ccc(Br)cc1` (centres undefined), in the assay on Rattus norvegicus [1], the Ratio worked out at 6.04. For the same compound, the outcome in the assay with Rattus norvegicus [2] was Active. Moreover, the result in the assay on Rattus norvegicus [3] was inactive.
Regarding `CC(Oc1ccc2ccccc2c1)c1n[nH]c(=S)o1` (centres undefined), in the assay with Rattus norvegicus [1], the Ratio was found to be 3.29. The Activity came to 26.78% in the assay with Rattus norvegicus [4], 19.58% in the assay with Rattus norvegicus [5], 55.42% in the assay with Rattus norvegicus [2] and 16.18% with Rattus norvegicus [3].
Consider `C=CCNC(=S)NNC(=O)C(C)Oc1ccc2ccccc2c1` (centres undefined), for which, in the assay with Rattus norvegicus [1], the Ratio was found to be 8.16. In addition, the result in the assay on Rattus norvegicus [2] was Active. For the same compound, the result with Rattus norvegicus [3] was inactive.
`CCn1c(C(C)Oc2ccc3ccccc3c2)n[nH]c1=S` (centres undefined): in the assay with Rattus norvegicus [1], the Ratio amounted to 3.61. The Activity with Rattus norvegicus [4] is given as 20.88%; in the assay with Rattus norvegicus [2], 48.25%. In the assay on Rattus norvegicus [5], the outcome was Active. In the assay with Rattus norvegicus [3], the outcome was inactive.
Regarding `CC(Oc1ccc2ccccc2c1)C(=O)O` (centres undefined), the result in the assay with Rattus norvegicus [5] and in the assay on Rattus norvegicus [2] was Active.
Turning to `Cc1ccc(C)c(OCCCC(C)(C)C(=O)O)c1` [GEMFIBROZIL], the Ratio with Rattus norvegicus [1] was 4.81. Also, the Activity is on record as 22.23% in the assay with Rattus norvegicus [4], 25.18% with Rattus norvegicus [2] and 4.68% in the assay on Rattus norvegicus [3].
On to `CCNC(=S)NNC(=O)C(C)Oc1ccc2ccccc2c1` (centres undefined), for which the Ratio in the assay on Rattus norvegicus [1] was determined as 6.71. The result in the assay with Rattus norvegicus [2] was Active. Besides, the result in the assay with Rattus norvegicus [3] was inactive.
